In brackets after ≈: the same amount, converted by molar mass.
Tests used:
[1] = Lipophilicity, log D by CHI method; type: physicochemical; conditions: read-out: Log D
Summary of the method: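 Lipophilicity determined by an HPLC-based method.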

[2] = biological target: T1, Oxytocin receptor (Homo sapiens, UniProt P30559); test: Displacement of [3H]oxytocin from human OTR
T1 sequence (P30559 whole entry): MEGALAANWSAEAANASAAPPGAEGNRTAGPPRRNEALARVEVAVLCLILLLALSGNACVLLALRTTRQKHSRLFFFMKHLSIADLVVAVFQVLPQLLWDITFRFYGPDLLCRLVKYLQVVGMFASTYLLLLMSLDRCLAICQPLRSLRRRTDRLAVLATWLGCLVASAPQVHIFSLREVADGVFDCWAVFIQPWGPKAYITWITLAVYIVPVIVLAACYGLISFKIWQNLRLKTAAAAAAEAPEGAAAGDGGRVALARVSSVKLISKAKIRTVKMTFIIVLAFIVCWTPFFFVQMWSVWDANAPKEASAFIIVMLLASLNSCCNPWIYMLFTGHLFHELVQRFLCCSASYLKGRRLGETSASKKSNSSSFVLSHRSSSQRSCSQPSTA

[3] = Clearance in dog; type: ADME, organism-based, Canis lupus familiaris; conditions: in vivo
Summary of the method: (§1)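 Dog pharmacokinetics, n = 3; dosed at 0.6 mg/kg in 5% DMSO/95% PEG400. AUC reported as ng·h mL⁻¹ and clearance as mL min⁻¹ kg⁻¹.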

[4] = Oral bioavailability in rat; type: ADME, organism-based; conditions: in vivo
[5] = Oral bioavailability in dog; type: ADME, organism-based, Canis lupus familiaris; conditions: in vivo
[6] = Clearance in rat; type: ADME, organism-based; conditions: in vivo
Summary of the method: (§2)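 Rat pharmacokinetics, n = 4; dosed at 5 mg/kg in 5% DMSO/95% PEG400. AUC in ng·h mL⁻¹, clearance in mL min⁻¹ kg⁻¹, half-life in h.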

[7] = AUC in rat; type: ADME, organism-based; parameters: concentration or dose not given beside the values; conditions: plasma; summary of the method: as §2
[8] = Solubility of the compound; type: physicochemical
Summary of the method: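 Aqueous solubility (mg mL⁻¹) measured by precipitation followed by HPLC.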

[9] = AUC in dog; type: ADME, organism-based, Canis lupus familiaris; parameters: concentration or dose not given beside the values; conditions: plasma; summary of the method: as §1

Row | Structure (SMILES) | chromatographic logD [1] | Ki [2] [nM] | clearance [3] [mL/min/kg] | bioavailability [4] [%] | bioavailability [5] [%] | clearance [6] [mL/min/kg] | AUC [7] [ng·h/mL] | solubility [8] [µg/mL] | AUC [9] [ng·h/mL]
1 | COc1ccc([C@H](C(=O)NC(C)(C)C)N2C(=O)[C@@H](C3Cc4ccccc4C3)NC(=O)[C@H]2CC(C)C)cc1F | 3.4 |  |  |  |  |  |  |  | 
2 | CC(C)C[C@@H]1C(=O)N[C@H](C2Cc3ccccc3C2)C(=O)N1[C@@H](C(=O)NC(C)(C)C)c1ccc2c(c1)CCO2 | 3.4 | 3.98 | 14 | 27 | 9 | 39 |  |  | 
3 | CC(C)C[C@@H]1C(=O)N[C@H](C2Cc3ccccc3C2)C(=O)N1[C@@H](CO)c1ccc(F)cc1F |  | 12.6 |  |  |  |  | 567 |  | 
4 | CC(C)C[C@@H]1C(=O)N[C@H](C2Cc3ccccc3C2)C(=O)N1[C@@H](C(=O)O)c1ccc(F)cc1F | 1.7 | 0.631 | 21 | 30 | 5 | 53 | 805 | 216 (≈ 473 µM) | 23
5 | CC(C)C[C@@H]1C(=O)N[C@H](C2Cc3ccccc3C2)C(=O)N1[C@@H](C(=O)NC(C)(C)C)c1ccc2c(c1)OCO2 | 3.3 | 3.98 | 23 | 48 | 14 | 34 |  |  | 
6 | CC(C)C[C@@H]1C(=O)N[C@H](C2Cc3ccccc3C2)C(=O)N1[C@@H](C(=O)NCC(F)(F)F)c1ccc(F)cc1 | 3.3 |  |  |  |  |  |  |  | 
7 | Cc1ccc([C@H](C(=O)NC(C)C)N2C(=O)[C@@H](C3Cc4ccccc4C3)NC(=O)[C@H]2CC(C)C)o1 | 3.3 |  |  |  |  |  |  |  | 
8 | CC(C)C[C@@H]1C(=O)N[C@H](C2Cc3ccccc3C2)C(=O)N1[C@@H](C(=O)NC(C)(C)C)c1ccc(N2CCC(O)CC2)cc1 | 2.4 | 3.98 | 21 | 24 | 10 | 26 |  |  | 
9 | CC(C)C[C@@H]1C(=O)N[C@H](C2Cc3ccccc3C2)C(=O)N1[C@@H](C(=O)NCCO)c1ccc(F)cc1 | 2.3 |  |  |  |  |  |  |  | 
10 | CC(C)C[C@@H]1C(=O)N[C@H](C2Cc3ccccc3C2)C(=O)N1[C@@H](C(=O)NC(C)C)c1ccc(N(C)C)cc1 |  |  | 15 | 2 | 50 | 48 |  |  | 
11 | CC(C)C[C@@H]1C(=O)N[C@H](C2Cc3ccccc3C2)C(=O)N1[C@@H](C(=O)NCCN1CCCCC1)c1ccc(F)cc1 | 2 |  |  |  |  |  |  |  | 
12 | CC(C)C[C@@H]1C(=O)N[C@H](C2Cc3ccccc3C2)C(=O)N1[C@@H](C(N)=O)c1ccc(F)cc1F | 2.5 | 0.501 |  | 22 |  | 33 | 560 | 1 (≈ 2.2 µM) | 
13 | CC(C)C[C@@H]1C(=O)N[C@H](C2Cc3ccccc3C2)C(=O)N1[C@@H](C(=O)N1CC(O)C1)c1ccc(F)cc1F | 2.8 | 0.631 |  | 12 |  | 19 | 540 | 187 (≈ 366 µM) | 
14 | CC(C)C[C@@H]1C(=O)N[C@H](C2Cc3ccccc3C2)C(=O)N1[C@@H](C(=O)N1CCN(C)CC1)c1ccc(F)cc1 | 2.7 |  |  |  |  |  |  |  | 
15 | CC(C)C[C@@H]1C(=O)N[C@H](C2Cc3ccccc3C2)C(=O)N1[C@@H](C(=O)N(C)Cc1ccccn1)c1ccc(F)cc1 | 3.2 |  |  |  |  |  |  |  | 
16 | CC[C@@H](C)[C@@H]1C(=O)N[C@H](C2Cc3ccccc3C2)C(=O)N1[C@@H](C(=O)NC(C)C)c1ccc(N2CCOCC2)cc1 | 3 | 1.58 | 6 | 31 | 61 | 24 |  |  | 
17 | CCNS(=O)(=O)c1ccc(-c2ccc([C@H](C(=O)NC(C)(C)C)N3C(=O)[C@@H](C4Cc5ccccc5C4)NC(=O)[C@H]3CC(C)C)cc2)cc1 | 3.4 |  |  |  |  |  |  |  | 
18 | CC(C)C[C@@H]1C(=O)N[C@H](C2Cc3ccccc3C2)C(=O)N1[C@@H](C(=O)N1CCOCC1)c1ccc(F)cc1F | 3.2 | 1.26 | 8 | 41 | 7 | 16 | 2150 |  | 100
